Screening results deposited in PubChem by several laboratories.
IMP-1 inh-1: blocks Pseudomonas aeruginosa IMP-1 metallo-beta-lactamase | AID 1556 | inhibition, % at 5.6 µM | 0.45% of 290,000 active | purified IMP-1, nitrocefin hydrolysis, epi-absorbance fluorescence;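 active = inhibition above the mean plus 3 SD of all compounds in the same screening run, cut at about 4.5% in these data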;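 note: 0% = IMP-1 with DMSO and 100% = DMSO wells lacking enzyme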
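System: purified recombinant IMP-1 beta-lactamase. Medium: Zinc- and detergent-supplemented HEPES buffer, pH 7.1. Compound: one 5.6 µM dose […]. Schedule: 15 min preincubation plus 25 min reaction at 25 °C. Technique: Epi-absorbance fluorescence, 480 nm excitation, 530 nm emission.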
DNA FID counter: counter-screen for HCV NS3 helicase inhibitors: DNA intercalator displacement | DNA fluorescent intercalator displacement, fluorescence | inhibition, % at 7.9 µM | 0.17% of 290,000 active; in the data active = inhibition above about 37%;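 note: 0% = vehicle and 100% = reference compound; higher means more ethidium bromide displaced from hairpin DNA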
UBC9 SUMO inh: inhibitors of human SUMOylation (UBC9) | inhibition, % at 35 µM | HTRF SUMOylation assay, SAE1/SAE2 + UBC9, in vitro | AID 2006 | 0.36% of 290,000 active; in the data active = inhibition above about 50%, passing the limit was not always enough
Target sequence (P63279 whole entry, looked up): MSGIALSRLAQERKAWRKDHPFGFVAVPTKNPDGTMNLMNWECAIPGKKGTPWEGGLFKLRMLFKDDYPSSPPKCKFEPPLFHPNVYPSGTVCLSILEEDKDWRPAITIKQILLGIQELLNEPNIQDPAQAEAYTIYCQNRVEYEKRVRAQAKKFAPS
VIM-2 inh: inhibitors of Pseudomonas aeruginosa VIM-2 metallo-beta-lactamase; purified VIM-2, nitrocefin hydrolysis, epi-absorbance fluorescence; inhibition, % at 5.6 µM; 0.89% of 290,000 active;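 active = inhibition above the mean of all tested compounds plus 3 SD, cutoff set per screening run, cut at about 7.5% in these data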;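 note: red hydrolysis product quenches plate fluorescence so inhibitors raise well fluorescence; 0% = enzyme with DMSO and 100% = DMSO without enzyme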
NALP1 yeast inh: inhibitors of NALP1 inflammasome in yeast; S. cerevisiae NALP1/ASC/caspase-1 growth, X-gal OD620, 72 h; inhibition, % at 10 µM; 0.61% of 280,000 active; AID 2071; in the data active = inhibition mostly above about 24%, no sharp cut-off; inactive = mostly below about 32%
Mot1-301 SUMO: blocks SUMOylation pathway, rescuing yeast Mot1-301 growth. S. cerevisiae Mot1-301 growth rescue, ATP luminescence, 38.5C; percent above DMSO median, 100 means doubled. 1% of 320,000 active. growth rescue, % at 18.8 µM. AID 2716;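 active = every valid replicate shows activation above 250% relative to neutral control wells; inactive = the rest, any valid replicate at or below 250%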;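 note: OY570 slx delta 5 strain wells were the positive control but not used for scaling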
IMP-1 inh-2: IMP-1 inhibition, counter-screen for VIM-2 inhibitors; purified IMP-1, nitrocefin hydrolysis, epi-absorbance fluorescence; shares compounds with VIM-2 inh; inhibition, % at 5.6 µM; AID 1856; 1,300 tested, under 10 active; call rule not given here;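 note: 0% = enzyme with vehicle and 100% = vehicle without enzyme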
VIM-2 FRET inh: VIM-2 FRET inhibition, artifact counter-screen. inhibition, % at 5.6 µM. purified VIM-2, CCF2 FRET substrate hydrolysis. shares compounds with VIM-2 inh. 23% of 1,300 active;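 active = inhibition above the mean of all tested compounds plus 3 SD, cut at about 19% in these data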;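 note: 0% = VIM-2 plus DMSO and 100% = no enzyme wells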
TEM-1 inh: blocks E. coli TEM-1 beta-lactamase in VIM-2 selectivity screen; shares compounds with VIM-2 inh; Purified TEM-1, nitrocefin hydrolysis, epi-absorbance fluorescence; inhibition, % at 5.6 µM; 3% of 1,300 active;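 active = inhibition above that campaign's mean inhibition plus 3 SD, cut at about 0.46% in these data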;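 note: 0% = TEM-1 with DMSO and 100% = TEM-1 with 100 µM potassium clavulanate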
Target sequence (P62593 whole entry, looked up): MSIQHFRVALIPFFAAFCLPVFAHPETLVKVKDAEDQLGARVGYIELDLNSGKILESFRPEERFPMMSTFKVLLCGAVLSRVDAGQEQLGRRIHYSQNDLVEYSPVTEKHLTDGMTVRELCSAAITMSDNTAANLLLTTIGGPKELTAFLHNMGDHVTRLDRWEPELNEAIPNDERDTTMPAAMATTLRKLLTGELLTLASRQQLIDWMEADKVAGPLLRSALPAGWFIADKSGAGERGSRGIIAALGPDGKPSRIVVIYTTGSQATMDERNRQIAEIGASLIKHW
VIM-2 confirm 2: confirmation of P. aeruginosa VIM-2 metallo-beta-lactamase inhibitors | 96% of 1,300 active | inhibition, % at 5.6 µM | AID 2187 | shares compounds with VIM-2 inh | purified VIM-2, nitrocefin hydrolysis, epi-absorbance;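 active = inhibition of the VIM-2 beta-lactamase enzyme above about 11% from the earlier first-round screen, limit read from the data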;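 note: 0% = VIM-2 with DMSO and 100% = buffer wells without enzyme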
* = called active by the depositor; . = not tested or not shown. An excerpt weighted towards active compounds, which were near 2.9% of everything screened.

SMILES | IMP-1 inh-1 | DNA FID counter | UBC9 SUMO inh | VIM-2 inh | NALP1 yeast inh | Mot1-301 SUMO | IMP-1 inh-2 | VIM-2 FRET inh | TEM-1 inh | VIM-2 confirm 2
CCN(CC)c1ccc(-c2nn3c(-c4ccccc4OC)nnc3s2)cc1 | -4 | -13 | -4 | 13* | 12 | 2 | -4 | -9 | -8 | 1
C/C(=N\n1c(C)nc2ccccc2c1=O)c1ccc(C)o1 | -3 | -4 | 14 | -4 | 9 | 0 | . | . | . | .
O=C(O)Cn1c2c(c3ccccc31)CSc1ccc(Cl)cc1-2 | 2 | 13 | 2 | 15* | -6 | 4 | 0 | 12 | -4 | 20*
Cc1nn2c(-c3ccc(S(=O)(=O)N4CCN(C)CC4)o3)nnc2c2ccccc12 | -1 | 30 | 13 | 24* | 13 | -2 | -1 | 4 | -5 | 34*
CN(C)CCN1CCc2ccccc21 | -6 | 7 | 6 | 23* | . | -16 | -3 | -4 | -6 | 11*
Cc1ccc(NC(=O)C(C)S)cc1 (centres undefined) | -1 | -10 | -1 | 9.6* | 10 | -9 | 1 | 4 | -6 | 30*
Cn1c(C(=O)NCc2ccccn2)cc2c(=O)n(C)c3ccccc3c21 | 2 | -22 | 4 | 16* | 34 | 9 | -3 | 3 | -6 | 25*
Cc1ccc(C(=O)NC(=S)NCC2CCCO2)cc1Br (centres undefined) | -2 | -15 | -10 | -1 | 27 | -1 | . | . | . | .
Cc1nc(S/C(=C\c2ccc(-c3ccc(C(=O)O)c(Cl)c3)o2)C(=O)O)n[nH]1 | -5 | -15 | 43 | 16* | -7 | . | -6 | 17* | -7 | 17*
Cc1ccc(/C=C2\SC(=S)N(C3CCS(=O)(=O)C3)C2=O)cc1 (centres undefined) | -1 | -8 | 1 | -2 | -21 | -7 | . | . | . | .
COc1cccc(-n2c(CNC(=O)OC(C)(C)C)n[nH]c2=S)c1 | -5 | -7 | -4 | 19* | -15 | -6 | -5 | 44* | -7 | 27*
Cc1sc2ncnc(NCCc3ccc(S(N)(=O)=O)cc3)c2c1C | -6 | -4 | 13 | 19* | 0 | -5 | -3 | -5 | -7 | 16*
Cc1ccc(C(O)CCc2ccc(N)cc2)cc1 (centres undefined) | 0 | -16 | -2 | -3 | -8 | -12 | . | . | . | .
COc1cc(NC(=O)COC(=O)c2cnccn2)c(C)cc1[N+](=O)[O-] | 0 | 5 | 0 | 0 | 6 | 165 | . | . | . | .
CCCN1CCN(C(=O)Cn2nc(CC)n3c(cc4sccc43)c2=O)CC1 | -1 | -10 | -3 | 33* | 3 | -6 | -2 | 0 | -7 | 39*
COc1ccc(C2C(C(=O)c3ccc(C)o3)=C(O)C(=O)N2c2cc(C)on2)cc1OC (centres undefined) | -1 | -1 | 18 | -1 | -3 | -9 | . | . | . | .
COc1ccc(-c2cc3c(=O)n(CC(=O)NCCCN4CCC(N5CCCCC5)CC4)nc(C)n3n2)cc1 | -3 | 42* | 13 | 24* | 13 | -16 | -3 | 1 | -2 | 32*
Oc1cccc(/C=N/Nc2nn3cnnc3c3ccccc23)c1 | -4 | -11 | 4 | 16* | 8 | -16 | -4 | 0 | -5 | 37*
CCN(CC(=O)N1CCOCC1)S(=O)(=O)c1cc(Cl)ccc1Cl | -2 | -4 | 5 | 0 | 4 | -5 | . | . | . | .
FC(F)(F)c1cc(-c2cccs2)nc(-n2cc(Br)cn2)n1 | -3 | -4 | 11 | 1 | 11 | -4 | . | . | . | .
C=CCn1c2ccccc2c2nn(C)c(=S)nc21 | -1 | -5 | 16 | 14* | 21 | 601 | -4 | 0 | -8 | 17*
COc1ccc(C2=Nn3c(nnc3-c3ccccc3OC)SC2)cc1OC | -1 | -26 | 4 | 14* | -1 | -31 | -3 | 2 | -6 | 27*
